Results published in ChEMBL document CHEMBL1149048, “Kneglomeratanol, kneglomeratanones A and B, and related bioactive compounds from Knema glomerata” (J Nat Prod, 1994).
Converted amounts (≈) assume the structure as drawn.

Columns and labels:
[1] = Toxicity in brine shrimp larvae; type: organism-based; details: artemia, in vivo
[2] = tested on: HT-29; test: Cytotoxicity against human HT-29 cells after 7 days; type: functional; details: HT-29, 168 h, read-out: ED50 (the source's name)
Method in brief: (§1)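 This was a seven-day in vitro cytotoxicity test run under standard protocols on three solid tumor lines: A-549 (human lung carcinoma), MCF-7 (human breast carcinoma) and HT-29 (human colon adenocarcinoma). Adriamycin was the positive control.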

[3] = tested on: MCF7; test: Cytotoxicity against human MCF7 cells after 7 days; type: functional; details: MCF7, 168 h, read-out: ED50 (the source's name); method in brief: as §1
[4] = tested on: Agrobacterium tumefaciens; test: Antitumor activity against Agrobacterium tumefaciens-induced crown gall tumors in potato by disk test relative to control; type: functional
Method in brief: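 Crown gall tumors on potato discs were scored, and the read-out was % inhibition relative to control. The assay was run in-house.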

[5] = tested on: A549; test: Cytotoxicity against human A549 cells after 7 days; type: functional; details: A549, 168 h, read-out: ED50 (the source's name); method in brief: as §1

Structure (SMILES)	LC50 [1]	EC50 [2]	EC50 [3]	T/C [4]	EC50 [5]
Oc1cccc(CCCCCCCCC[C@H](O)c2ccccc2)c1 [KNEGLOMERATANOL]	0.21 µg/mL (≈ 0.643 µM)	9.33 µg/mL (≈ 28.6 µM)	2.32 µg/mL (≈ 7.11 µM)	29%	5.99 µg/mL (≈ 18.3 µM)
CCCCCCCCCCCCCc1cc(O)cc(O)c1C(C)=O [KNEGLOMERATANONE B]	1.92 µg/mL (≈ 5.74 µM)	6.56 µg/mL (≈ 19.6 µM)	1.12 µg/mL (≈ 3.35 µM)	38%	2.3 µg/mL (≈ 6.88 µM)
CCCCCCCCCCCCCCCc1cc(O)cc(O)c1 [CARDOL]	7.65 µg/mL (≈ 23.9 µM)	3.25 µg/mL (≈ 10.1 µM)	2.41 µg/mL (≈ 7.52 µM)	41%	2.37 µg/mL (≈ 7.39 µM)
Oc1cc(O)cc(CCCCCCCCCCCCc2ccccc2)c1	0.33 µg/mL (≈ 0.931 µM)	2.87 µg/mL (≈ 8.1 µM)	1.84 µg/mL (≈ 5.19 µM)	45%	3.26 µg/mL (≈ 9.2 µM)
COc1cccc2c1C(=O)c1c(O)c3c(c(O)c1C2=O)C[C@@](O)(C(=O)CO)C[C@@H]3O[C@H]1C[C@H](N)[C@H](O)[C@H](C)O1 [DOXORUBICIN]		0.00669 µg/mL (≈ 0.0123 µM)	0.147 µg/mL (≈ 0.27 µM)		0.00148 µg/mL (≈ 0.00272 µM)
COc1ccc(-c2coc3cc(O)ccc3c2=O)cc1 [FORMONONETIN]	22.7 µg/mL (≈ 84.6 µM)	6.43 µg/mL (≈ 24 µM)	1.96 µg/mL (≈ 7.31 µM)	79%	2.87 µg/mL (≈ 10.7 µM)
CC(=O)c1c(O)cc(O)cc1CCCCCCCCCCc1ccccc1	0.18 µg/mL (≈ 0.488 µM)	4.47 µg/mL (≈ 12.1 µM)	2.87 µg/mL (≈ 7.79 µM)	30%	3.22 µg/mL (≈ 8.74 µM)
O=C(O)c1c(O)cccc1CCCCCCCCCCCCc1ccccc1	1.24 µg/mL (≈ 3.24 µM)	2.98 µg/mL (≈ 7.79 µM)	3.06 µg/mL (≈ 8 µM)	61%	15 µg/mL (≈ 39.2 µM)
Oc1cc(O)cc(CCCCCCCCCCc2ccccc2)c1	0.47 µg/mL (≈ 1.44 µM)	3.24 µg/mL (≈ 9.92 µM)	2.69 µg/mL (≈ 8.24 µM)	62%	3.49 µg/mL (≈ 10.7 µM)
CC(=O)c1c(O)cc(O)cc1CCCCCCCCc1ccccc1 [KNEGLOMERATANONE A]	0.37 µg/mL (≈ 1.09 µM)	18.8 µg/mL (≈ 55.3 µM)	3.44 µg/mL (≈ 10.1 µM)	38%	3.89 µg/mL (≈ 11.4 µM)
Oc1cccc(CCCCCCCCCCc2ccccc2)c1	0.45 µg/mL (≈ 1.45 µM)	28.6 µg/mL (≈ 92.1 µM)	7.76 µg/mL (≈ 25 µM)	54%	35 µg/mL (≈ 113 µM)
COc1ccc(-c2coc3cc(O)cc(O)c3c2=O)cc1 [BIOCHANIN]	107 µg/mL (≈ 376 µM)	28.4 µg/mL (≈ 99.8 µM)	5.49 µg/mL (≈ 19.3 µM)	54%	19.8 µg/mL (≈ 69.5 µM)
Oc1cccc(CCCCCCCCCCCCc2ccccc2)c1	1.37 µg/mL (≈ 4.05 µM)	2.62 µg/mL (≈ 7.74 µM)	2.09 µg/mL (≈ 6.17 µM)	39%	1.85 µg/mL (≈ 5.46 µM)
